Screening results from PubChem.
PHOSPHO1 inh: inhibitors of human PHOSPHO1 phosphatase; 290,000 compounds, 1.1% hits; recombinant PHOSPHO1, absorbance phosphatase assay; AID 1565; inhibition, % at 13.3 µM; in the data active means inhibition above about 60%
VIM-2 inh: blocks Pseudomonas aeruginosa VIM-2 metallo-beta-lactamase; purified VIM-2, nitrocefin hydrolysis, epi-absorbance fluorescence; inhibition, % at 5.6 µM; 290,000 compounds, 0.89% hits;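 active means inhibition above the mean of all tested compounds plus 3 SD, cutoff set per screening run, cut at about 7.5% in these data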;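 further: red hydrolysis product quenches plate fluorescence so inhibitors raise well fluorescence; 0% = enzyme with DMSO and 100% = DMSO without enzyme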
IMP-1 inh-1: inhibitors of Pseudomonas aeruginosa IMP-1 metallo-beta-lactamase; purified IMP-1, nitrocefin hydrolysis, epi-absorbance fluorescence; inhibition, % at 5.6 µM; 290,000 compounds, 0.45% hits;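 active means inhibition above the mean plus 3 SD of all compounds in the same screening run, cut at about 4.5% in these data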;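 further: 0% = IMP-1 with DMSO and 100% = DMSO wells lacking enzyme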
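system = purified recombinant IMP-1 beta-lactamase | amount = 0.2 nM IMP-1, as dispensed | medium = HEPES buffer pH 7.1 with ZnSO4 and Brij 35 | times = 25 °C, 15 min preincubation, 25 min reaction | detection = plate fluorescence quenching by hydrolysis product, ex 480/em 530 nm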
ARFGAP1 inhibitor: rat ARFGAP1 inhibition. 360,000 compounds, 0.26% hits. Q62848. Arfgap1-stimulated ARF1 GTP hydrolysis, GDP FP detection. inhibition, % at 16.5 µM;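 active means inhibition above a per-plate limit, mean inhibition of low control wells plus 3 SD, cut at about 25% in these data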;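 further: 0% = DMSO wells with enzyme and 100% = wells lacking Arfgap1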
Target sequence (Q62848 1-136 limits assumed): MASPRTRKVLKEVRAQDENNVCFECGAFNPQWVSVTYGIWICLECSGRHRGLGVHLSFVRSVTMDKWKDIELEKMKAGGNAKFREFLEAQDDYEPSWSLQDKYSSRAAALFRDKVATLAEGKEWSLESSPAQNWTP
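Assay system: Rat Arfgap1 GAP domain (His6, aa 1-136), purified enzyme | Buffer or medium: HEPES 25 mM pH 7.5, NaCl 150 mM, MgCl2, DTT | Schedule: GTP hydrolysis reaction 2 h at 25 °C | Signal: FP of antibody-bound GDP Alexa 633 tracer, ex 620/em 688 nm | Measure: Percent inhibition of Arfgap1-stimulated GTP hydrolysis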
Calb FLC: C. albicans growth modulation with fluconazole; AID 1979; 300,000 compounds, 0.57% hits; C. albicans CaCi-2 (fluconazole-resistant clinical isolate) + fluconazole, Alamar Blue growth, 48 h; growth inhibition, % (no concentration beside the values);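 active means growth inhibition above about 58% in most replicates, limit read from the data, passing the limit was not always enough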;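 further: all wells also contain fluconazole at 8 µg/ml as a sub-toxic cotreatment; 0% = median of DMSO wells and 100% = median of geldanamycin control wells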
ASAP1 inh: blocks human ASAP1-stimulated Arf1 GTP hydrolysis; Q9ULH1; GDP FP detection; inhibition, % at 16.5 µM; 360,000 compounds, 0.19% hits; in the data active means inhibition above about 25%;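 further: 0% = vehicle with enzyme and substrate and 100% = no enzyme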
IMP-1 inh-2: blocks IMP-1 metallo-beta-lactamase in VIM-2 selectivity screen | 1,300 tested, under 10 active | purified IMP-1, nitrocefin hydrolysis, epi-absorbance fluorescence | shares compounds with VIM-2 inh | inhibition, % at 5.6 µM; call rule not given here;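 further: 0% = enzyme with vehicle and 100% = vehicle without enzyme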
VIM-2 FRET ctr: counter-screen for VIM-2 inhibitors: epi-absorbance artifacts via FRET | inhibition, % at 5.6 µM | purified VIM-2, CCF2 FRET substrate hydrolysis | 1,300 compounds, 23% hits | AID 1857 | shares compounds with VIM-2 inh;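 active means inhibition above the mean of all tested compounds plus 3 SD, cut at about 19% in these data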;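 further: 0% = VIM-2 plus DMSO and 100% = no enzyme wells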
TEM-1 counter: selectivity counter-screen for VIM-2 inhibitors: E. coli TEM-1 inhibitors; shares compounds with VIM-2 inh; Purified TEM-1, nitrocefin hydrolysis, epi-absorbance fluorescence; inhibition, % at 5.6 µM; 1,300 compounds, 3% hits;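 active means inhibition above that campaign's mean inhibition plus 3 SD, cut at about 0.46% in these data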;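 further: 0% = TEM-1 with DMSO and 100% = TEM-1 with 100 µM potassium clavulanate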
Target sequence (P62593 whole entry, looked up): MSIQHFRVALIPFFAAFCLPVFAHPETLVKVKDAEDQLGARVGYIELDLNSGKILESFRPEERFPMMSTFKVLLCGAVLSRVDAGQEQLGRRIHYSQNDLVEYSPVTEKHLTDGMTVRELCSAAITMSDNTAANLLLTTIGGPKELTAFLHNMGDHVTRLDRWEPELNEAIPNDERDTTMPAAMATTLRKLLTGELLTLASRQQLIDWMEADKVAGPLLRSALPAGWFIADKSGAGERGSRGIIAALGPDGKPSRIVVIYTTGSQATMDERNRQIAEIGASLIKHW
VIM-2 inh conf: confirmation of P. aeruginosa VIM-2 metallo-beta-lactamase inhibitors; shares compounds with VIM-2 inh; AID 2187; inhibition, % at 5.6 µM; 1,300 compounds, 96% hits; purified VIM-2, nitrocefin hydrolysis, epi-absorbance;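 active means inhibition of the VIM-2 beta-lactamase enzyme above about 11% from the earlier first-round screen, limit read from the data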;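 further: 0% = VIM-2 with DMSO and 100% = buffer wells without enzyme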
Numbers without * were called inactive; nt = no result given. Rows were chosen to be rich in hits. Some 2.6% of all compounds tested hit in one or more screens of this group.

SMILES	PHOSPHO1 inh	VIM-2 inh	IMP-1 inh-1	ARFGAP1 inhibitor	Calb FLC	ASAP1 inh	IMP-1 inh-2	VIM-2 FRET ctr	TEM-1 counter	VIM-2 inh conf
COC(=O)[C@]12C[C@H](CC(=O)NCc3cccs3)C(=O)N(Cc3ccccc3)C1=C[C@H](C(C)C)O[C@@H]2C1CC1	nt	nt	nt	9.1	nt	1.1	nt	nt	nt	nt
COc1ccc(-c2nnc(SCc3ccccc3F)o2)cc1OC	-2.9	-2.7	-3.5	-9.7	1.7	0.5	nt	nt	nt	nt
CC(=O)N1C[C@H]2CON(C)[C@H]2C[C@H]1c1ccccc1-c1ccccc1	nt	nt	nt	1.4	nt	4.5	nt	nt	nt	nt
O=C1Nc2cc(C(=O)NCCCN3CCOCC3)ccc2S/C1=C/c1cccc(Cl)c1	59.4	28.9*	-2.4	3.9	0.5	12.2	-2.3	49.2*	-6.6	33.0*
CC[n+]1c(/C=C/N(C)c2ccccc2)oc2ccc(Cl)cc21	-3.8	1.4	-3.7	-4.6	-6.6	-3.0	nt	nt	nt	nt
CCOC(=O)C1=C(Nc2ccc(Br)cc2)C(=O)N(CC)C1	nt	nt	nt	-6.5	nt	2.2	nt	nt	nt	nt
CCOC(=O)c1c(NS(=O)(=O)c2ccc(Br)cc2)sc2c1CCC2	nt	-0.3	-0.6	-16.6	16.6	1.6	nt	nt	nt	nt
CCCCNC(=O)C[C@H]1C[C@@]2(C(=O)OC)C(=C[C@H](COCc3ccccc3)O[C@@H]2C)N(Cc2ccc3c(c2)OCO3)C1=O	nt	nt	nt	2.6	nt	-5.2	nt	nt	nt	nt
C=C(C)Cc1c(C)c(C#N)c2nc3ccccc3n2c1NCCCN(C)C	8.3	29.3*	0.9	-3.1	-2.8	0.5	-2.8	0.0	-6.4	45.1*
COc1ccc(CCn2c(SCCN3CCCCC3)nc3ccccc3c2=O)cc1OC	28.3	74.9*	-2.5	-8.8	-19.5	-20.9	-2.0	-0.1	-5.1	83.9*
Cc1cc(C)c2c(N)c3ccccc3nc2n1	23.8	16.2*	-2.8	-10.2	-5.6	-12.0	-3.5	-6.9	-5.5	33.2*
CCOC(=O)c1sc2nc(C)nc(NCc3cccnc3)c2c1C	4.0	23.9*	-3.4	10.3	14.3	9.4	-2.6	-3.9	-6.4	50.3*
Cc1ccc(-c2nn3c(C)nnc3c3ccccc23)cc1S(=O)(=O)NCCO	35.3	29.8*	-3.7	-6.2	14.9	7.2	-3.2	3.3	-5.9	37.4*
CCN(CC)CCNc1ccc(CO)c2sc3ccccc3c(=O)c12	1.1	24.0*	-3.0	-7.9	nt	7.3	1.0	-0.8	-8.1	35.5*
COc1ccc(CN2C(=O)CSCC2(C)C(=O)Nc2ccc3c(c2)OCCO3)cc1 (configuration not stated)	nt	nt	nt	11.9	nt	1.4	nt	nt	nt	nt
COc1cc(-c2nn3c(-c4ccccc4)nnc3s2)cc(OC)c1OC	39.1	18.1*	-3.0	-7.1	2.4	6.8	-2.4	38.5*	-5.4	36.5*
COCCN1Cc2cc(C(=O)OC)c3c(c2C1=O)c1ccccc1n3S(=O)(=O)c1ccc(C)cc1	nt	nt	nt	13.1	nt	9.9	nt	nt	nt	nt
CCc1ccc2nc3nc(C)cc(C)c3c(N)c2c1	3.8	22.9*	-1.6	5.3	-0.9	-0.1	-1.2	-8.4	-2.9	41.3*
O=c1[nH]c(SCc2n[nH]c(=S)n2-c2ccccc2)nc2ccccc12	-15.6	28.0*	-3.0	12.6	-4.2	0.2	-0.8	55.1*	-0.3	40.2*
NC(=O)c1ccc(NC(=O)C2CCCO2)cc1 (configuration not stated)	25.7	-4.1	-1.0	9.1	-4.9	2.4	nt	nt	nt	nt
